In ChEMBL document CHEMBL4043093, “2-Oxo-3, 4-dihydropyrimido[4, 5-d]pyrimidinyl derivatives as new irreversible pan fibroblast growth factor receptor (FGFR) inhibitors” (Eur J Med Chem, 2017) one finds Activity data, which are given here for 1 compound.

Each structure is given as a SMILES string.

Assay [1] relates to Epidermal growth factor receptor (Homo sapiens), P00533 [UNDEFINED MUTATION]. Put plainly: Inhibition of human partial length EGFR L747-S752del/P753S mutant expressed in Escherichia coli BL21 assessed as residual activity at 1000 nM after 30 mins by Kinomescan method relative to control. An outline of the steps:
(§1)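 KINOMEscan binding panel of 456 kinases, with the test compound at a single concentration of 1 µM. Read-out is Percent Control.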

The test system of assay [2] is Epidermal growth factor receptor (Homo sapiens), P00533 [G719C]. Put plainly: Inhibition of human partial length EGFR G719C mutant (R669 to V1011 residues) expressed in Escherichia coli BL21 assessed as residual activity at 1000 nM after 30 mins by Kinomescan method relative to control. An outline of the steps: as §1
The test system of assay [3] is Mast/stem cell growth factor receptor Kit (Homo sapiens), P10721 [A829P]. Put plainly: Inhibition of human partial length KIT A829P mutant (I571 to D952 residues) expressed in HEK293 cells assessed as residual activity at 1000 nM after 30 mins by Kinomescan method relative to control. The class given is cell-based. An outline of the steps:
as §1

Assay [4] deals with Casein kinase I isoform alpha (Homo sapiens) (UniProt P48729). Put plainly: Inhibition of wild-type human partial length CSNK1A1 (M1 to L450 residues) expressed in HEK293 cells assessed as residual activity at 1000 nM after 30 mins by Kinomescan method relative to control. Format: cell-based.
Assay [5] addresses Serine/threonine-protein kinase/endoribonuclease IRE1 (Homo sapiens) (UniProt O75460). Put plainly: Inhibition of wild-type human partial length ERN1 (S551 to E852 residues) expressed in HEK293 cells assessed as residual activity at 1000 nM after 30 mins by Kinomescan method relative to control. Format: cell-based.
The target of assay [6] is Calcium/calmodulin-dependent protein kinase kinase 2 (Homo sapiens) (UniProt Q96RR4). Put plainly: Inhibition of wild-type human partial length CAMKK2 (D65 to V471 residues) expressed in Escherichia coli BL21 assessed as residual activity at 1000 nM after 30 mins by Kinomescan method relative to control.
For assay [7], the target named is Glycogen synthase kinase-3 alpha (Homo sapiens) (UniProt P49840). Put plainly: Inhibition of wild-type human full length GSK3A (M1 to S483 residues) expressed in Escherichia coli BL21 assessed as residual activity at 1000 nM after 30 mins by Kinomescan method relative to control. An outline of the steps: (§2)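 Single-concentration screen at 1 µM across a 456-kinase KINOMEscan panel. The read-out is Percent Control for each kinase.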

Another assay concerns Plasmodium falciparum. Put plainly: Inhibition of wild-type Plasmodium falciparum full length PK5 (M1 to N288 residues) expressed in HEK293 cells assessed as residual activity at 1000 nM after 30 mins by Kinomescan method relative to control. Format: cell-based. An outline of the steps:
(§3)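 Single-point screen at a fixed 1 µM, run within a 456-kinase DiscoveRx KINOMEscan panel. Each kinase's read-out is Percent Control, i.e. signal relative to a control without compound. Hits were scored by a Percent Control < 35 cut-off, and an S(35) selectivity score was calculated across the non-mutant kinases.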

In assay [8] the target is Homeodomain-interacting protein kinase 2 (Homo sapiens) (UniProt Q9H2X6). Put plainly: Inhibition of wild-type human partial length HIPK2 (M153 to S564 residues) expressed in HEK293 cells assessed as residual activity at 1000 nM after 30 mins by Kinomescan method relative to control. Format: cell-based.
In assay [9] the target is SRSF protein kinase 2 (Homo sapiens) (UniProt P78362). Put plainly: Inhibition of wild-type human full length SRPK2 (M1 to S686 residues) expressed in Escherichia coli BL21 assessed as residual activity at 1000 nM after 30 mins by Kinomescan method relative to control.
Assay [10] has as its target Tyrosine-protein kinase receptor TYRO3 (Homo sapiens) (UniProt Q06418). Put plainly: Inhibition of wild-type human partial length TYRO3 (S497 to T814 residues) expressed in Escherichia coli BL21 assessed as residual activity at 1000 nM after 30 mins by Kinomescan method relative to control.
Assay [11] concerns the target Ephrin type-A receptor 1 (Homo sapiens) (UniProt P21709). Put plainly: Inhibition of wild-type human partial length EPHA1 (V588 to I913 residues) expressed in Escherichia coli BL21 assessed as residual activity at 1000 nM after 30 mins by Kinomescan method relative to control.
Assay [12] deals with Serine/threonine-protein kinase OSR1 (Homo sapiens) (UniProt O95747). Put plainly: Inhibition of wild-type human full length OSR1 (M1 to S527 residues) expressed in HEK293 cells assessed as residual activity at 1000 nM after 30 mins by Kinomescan method relative to control. The class given is cell-based. An outline of the steps: as §2
The target of assay [13] is Mitogen-activated protein kinase kinase kinase 7 (Homo sapiens) (UniProt O43318). Put plainly: Inhibition of wild-type human partial length TAK1 (M1 to Q303 residues) expressed in HEK293 cells assessed as residual activity at 1000 nM after 30 mins by Kinomescan method relative to control. The class given is cell-based.
Assay [14] addresses Mitogen-activated protein kinase kinase kinase 14 (Homo sapiens) (UniProt Q99558). Put plainly: Inhibition of wild-type human partial length NIK (L318 to P947 residues) expressed in HEK293 cells assessed as residual activity at 1000 nM after 30 mins by Kinomescan method relative to control. The class given is cell-based.
Assay [15] deals with TGF-beta receptor type-2 (Homo sapiens) (UniProt P37173). Put plainly: Inhibition of wild-type human partial length TGFBR2 (I218 to K567 residues) expressed in Escherichia coli BL21 assessed as residual activity at 1000 nM after 30 mins by Kinomescan method relative to control.
Assay [16] concerns the target Epithelial discoidin domain-containing receptor 1 (Homo sapiens) (UniProt Q08345). Put plainly: Inhibition of wild-type human partial length DDR1 (R565 to V876 residues) expressed in Escherichia coli BL21 assessed as residual activity at 1000 nM after 30 mins by Kinomescan method relative to control.
Assay [17] deals with Serine/threonine-protein kinase Nek3 (Homo sapiens) (UniProt P51956). Put plainly: Inhibition of wild-type human full length NEK3 (M1 to R506 residues) expressed in HEK293 cells assessed as residual activity at 1000 nM after 30 mins by Kinomescan method relative to control. The class given is cell-based. An outline of the steps: as §2
The target of assay [18] is Cyclin-dependent kinase 2 (Homo sapiens) (UniProt P24941). Put plainly: Inhibition of wild-type human full length CDK2 (M1 to L298 residues) expressed in Escherichia coli BL21 assessed as residual activity at 1000 nM after 30 mins by Kinomescan method relative to control. An outline of the steps:
as §3

Assay [19] deals with MAP kinase-activated protein kinase 5 (Homo sapiens) (UniProt Q8IW41). Put plainly: Inhibition of wild-type human partial length MAPKAPK5 (M1 to D322 residues) expressed in HEK293 cells assessed as residual activity at 1000 nM after 30 mins by Kinomescan method relative to control. Format: cell-based.
In assay [20] the target is Dual specificity mitogen-activated protein kinase kinase 4 (Homo sapiens) (UniProt P45985). Put plainly: Inhibition of wild-type human partial length MEK4 (S84 to D399 residues) expressed in HEK293 cells assessed as residual activity at 1000 nM after 30 mins by Kinomescan method relative to control. The class given is cell-based.
Dual specificity mitogen-activated protein kinase kinase 4 (Homo sapiens), sequence (P45985 whole entry, the tested form may be a part): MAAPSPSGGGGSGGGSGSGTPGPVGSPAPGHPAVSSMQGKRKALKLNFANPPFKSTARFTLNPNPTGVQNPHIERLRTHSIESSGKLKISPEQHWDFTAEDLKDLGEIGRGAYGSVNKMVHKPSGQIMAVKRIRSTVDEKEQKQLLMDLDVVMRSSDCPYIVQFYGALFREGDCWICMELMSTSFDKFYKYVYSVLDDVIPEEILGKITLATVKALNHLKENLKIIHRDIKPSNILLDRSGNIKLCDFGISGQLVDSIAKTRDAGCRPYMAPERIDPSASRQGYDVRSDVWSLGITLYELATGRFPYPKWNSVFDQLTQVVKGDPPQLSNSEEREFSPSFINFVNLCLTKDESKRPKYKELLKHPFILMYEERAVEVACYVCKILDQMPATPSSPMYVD

Casein kinase I isoform alpha (Homo sapiens), sequence (P48729 2-337 limits assumed): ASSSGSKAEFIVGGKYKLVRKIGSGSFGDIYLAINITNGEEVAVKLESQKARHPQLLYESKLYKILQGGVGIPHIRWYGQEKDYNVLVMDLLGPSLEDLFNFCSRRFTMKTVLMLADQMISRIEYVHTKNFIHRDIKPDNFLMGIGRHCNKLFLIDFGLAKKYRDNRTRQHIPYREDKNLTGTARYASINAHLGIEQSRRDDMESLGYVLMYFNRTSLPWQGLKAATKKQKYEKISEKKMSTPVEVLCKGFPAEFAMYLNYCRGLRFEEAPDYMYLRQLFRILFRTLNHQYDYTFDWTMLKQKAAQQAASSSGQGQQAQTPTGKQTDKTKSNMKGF
Mast/stem cell growth factor receptor Kit (Homo sapiens), P10721 [A829P], sequence (P10721 whole entry A829P, the tested form may be a part): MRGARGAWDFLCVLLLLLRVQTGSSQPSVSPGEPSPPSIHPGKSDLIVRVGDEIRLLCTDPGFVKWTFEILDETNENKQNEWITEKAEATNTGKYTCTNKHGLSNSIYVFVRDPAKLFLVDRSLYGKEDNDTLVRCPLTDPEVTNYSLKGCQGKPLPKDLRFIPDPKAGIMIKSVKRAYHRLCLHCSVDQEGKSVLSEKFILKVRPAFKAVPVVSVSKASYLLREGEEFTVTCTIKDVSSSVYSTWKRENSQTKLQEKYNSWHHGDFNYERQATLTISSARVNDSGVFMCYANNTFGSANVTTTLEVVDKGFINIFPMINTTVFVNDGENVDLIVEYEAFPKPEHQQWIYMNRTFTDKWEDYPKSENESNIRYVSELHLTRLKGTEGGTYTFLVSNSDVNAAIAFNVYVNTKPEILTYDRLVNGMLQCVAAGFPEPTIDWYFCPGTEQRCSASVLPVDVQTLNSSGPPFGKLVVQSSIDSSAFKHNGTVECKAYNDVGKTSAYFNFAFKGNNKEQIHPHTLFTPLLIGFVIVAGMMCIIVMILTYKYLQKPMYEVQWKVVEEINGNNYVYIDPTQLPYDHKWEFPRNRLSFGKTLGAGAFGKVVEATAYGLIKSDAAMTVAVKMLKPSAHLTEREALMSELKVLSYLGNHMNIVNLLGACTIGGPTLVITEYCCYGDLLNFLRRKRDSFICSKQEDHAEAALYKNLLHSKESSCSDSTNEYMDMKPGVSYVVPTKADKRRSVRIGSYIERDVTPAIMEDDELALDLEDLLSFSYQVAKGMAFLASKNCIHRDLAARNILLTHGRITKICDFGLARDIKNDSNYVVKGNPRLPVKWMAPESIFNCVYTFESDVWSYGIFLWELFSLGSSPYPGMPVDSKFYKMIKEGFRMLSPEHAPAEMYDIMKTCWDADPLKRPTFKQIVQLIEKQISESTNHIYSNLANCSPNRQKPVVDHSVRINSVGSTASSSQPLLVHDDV
SRSF protein kinase 2 (Homo sapiens), sequence (P78362 whole entry, looked up, the tested form may be a part): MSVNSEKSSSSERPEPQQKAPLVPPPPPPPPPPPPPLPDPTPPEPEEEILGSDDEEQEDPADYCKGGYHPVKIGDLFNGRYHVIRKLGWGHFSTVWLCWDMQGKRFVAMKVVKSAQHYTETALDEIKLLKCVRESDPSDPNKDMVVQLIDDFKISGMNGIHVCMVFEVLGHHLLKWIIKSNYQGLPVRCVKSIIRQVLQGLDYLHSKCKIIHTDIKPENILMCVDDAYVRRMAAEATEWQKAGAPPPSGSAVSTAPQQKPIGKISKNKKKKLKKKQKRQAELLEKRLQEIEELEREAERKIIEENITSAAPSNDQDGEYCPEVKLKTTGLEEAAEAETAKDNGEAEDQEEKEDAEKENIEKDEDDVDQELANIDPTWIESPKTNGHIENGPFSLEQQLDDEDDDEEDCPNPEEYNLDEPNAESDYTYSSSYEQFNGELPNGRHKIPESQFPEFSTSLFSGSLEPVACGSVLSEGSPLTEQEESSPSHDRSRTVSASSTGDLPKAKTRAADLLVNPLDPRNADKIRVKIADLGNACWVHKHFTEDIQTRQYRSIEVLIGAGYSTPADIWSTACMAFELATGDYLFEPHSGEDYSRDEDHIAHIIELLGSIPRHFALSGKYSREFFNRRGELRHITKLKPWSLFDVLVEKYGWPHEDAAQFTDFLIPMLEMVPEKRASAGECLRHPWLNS
Glycogen synthase kinase-3 alpha (Homo sapiens), sequence (P49840 2-483 limits assumed): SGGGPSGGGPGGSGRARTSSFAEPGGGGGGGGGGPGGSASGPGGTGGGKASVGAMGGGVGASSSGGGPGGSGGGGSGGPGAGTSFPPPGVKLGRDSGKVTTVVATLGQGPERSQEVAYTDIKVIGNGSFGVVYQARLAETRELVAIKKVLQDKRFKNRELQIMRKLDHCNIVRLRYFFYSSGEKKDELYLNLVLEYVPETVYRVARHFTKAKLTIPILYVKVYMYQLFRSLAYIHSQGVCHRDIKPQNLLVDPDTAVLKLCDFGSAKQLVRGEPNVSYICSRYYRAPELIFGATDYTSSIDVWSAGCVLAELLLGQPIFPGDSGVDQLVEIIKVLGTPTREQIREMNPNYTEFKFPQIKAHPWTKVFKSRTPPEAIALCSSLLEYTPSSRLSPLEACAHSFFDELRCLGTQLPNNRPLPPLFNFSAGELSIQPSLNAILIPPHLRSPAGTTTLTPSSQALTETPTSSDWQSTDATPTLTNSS
Mitogen-activated protein kinase kinase kinase 7 (Homo sapiens), sequence (O43318 whole entry, the tested form may be a part): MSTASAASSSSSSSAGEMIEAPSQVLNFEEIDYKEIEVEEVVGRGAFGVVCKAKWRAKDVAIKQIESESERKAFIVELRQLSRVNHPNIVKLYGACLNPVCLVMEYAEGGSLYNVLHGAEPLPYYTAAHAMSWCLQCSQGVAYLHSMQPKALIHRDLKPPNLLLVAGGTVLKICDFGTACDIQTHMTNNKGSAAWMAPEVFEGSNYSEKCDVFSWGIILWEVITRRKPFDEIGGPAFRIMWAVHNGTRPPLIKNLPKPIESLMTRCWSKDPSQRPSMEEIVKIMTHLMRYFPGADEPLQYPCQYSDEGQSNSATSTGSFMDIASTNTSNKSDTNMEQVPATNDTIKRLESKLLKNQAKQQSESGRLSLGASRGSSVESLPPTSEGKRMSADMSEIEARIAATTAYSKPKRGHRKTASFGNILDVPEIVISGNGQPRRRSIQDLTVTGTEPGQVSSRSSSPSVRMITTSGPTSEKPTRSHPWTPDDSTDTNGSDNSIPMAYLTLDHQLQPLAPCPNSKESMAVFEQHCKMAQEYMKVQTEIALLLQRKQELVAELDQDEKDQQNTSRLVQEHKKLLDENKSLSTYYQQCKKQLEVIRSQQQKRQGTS
Tyrosine-protein kinase receptor TYRO3 (Homo sapiens), sequence (Q06418 whole entry, the tested form may be a part): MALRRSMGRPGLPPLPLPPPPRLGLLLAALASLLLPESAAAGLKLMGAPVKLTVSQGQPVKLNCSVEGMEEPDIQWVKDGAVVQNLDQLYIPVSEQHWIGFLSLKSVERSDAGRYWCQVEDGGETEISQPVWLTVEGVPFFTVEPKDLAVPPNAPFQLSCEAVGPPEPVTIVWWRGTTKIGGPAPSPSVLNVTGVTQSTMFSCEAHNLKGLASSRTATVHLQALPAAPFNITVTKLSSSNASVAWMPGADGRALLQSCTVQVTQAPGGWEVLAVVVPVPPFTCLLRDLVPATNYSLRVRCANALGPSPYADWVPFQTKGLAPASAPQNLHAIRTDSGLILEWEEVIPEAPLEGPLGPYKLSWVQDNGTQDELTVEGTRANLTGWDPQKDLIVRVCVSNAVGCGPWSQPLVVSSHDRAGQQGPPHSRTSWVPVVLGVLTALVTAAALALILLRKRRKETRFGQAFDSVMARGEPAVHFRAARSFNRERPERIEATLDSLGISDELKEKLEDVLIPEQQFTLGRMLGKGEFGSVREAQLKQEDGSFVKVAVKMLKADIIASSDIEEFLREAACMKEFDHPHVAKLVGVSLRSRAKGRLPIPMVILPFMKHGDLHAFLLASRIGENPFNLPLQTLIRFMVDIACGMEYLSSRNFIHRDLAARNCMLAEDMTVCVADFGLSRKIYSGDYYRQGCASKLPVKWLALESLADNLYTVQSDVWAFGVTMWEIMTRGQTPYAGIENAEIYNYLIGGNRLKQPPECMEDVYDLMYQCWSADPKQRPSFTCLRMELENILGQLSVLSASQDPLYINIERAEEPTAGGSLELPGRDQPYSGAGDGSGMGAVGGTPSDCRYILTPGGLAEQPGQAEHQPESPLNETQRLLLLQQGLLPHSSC
Serine/threonine-protein kinase OSR1 (Homo sapiens), sequence (O95747 2-527 limits assumed): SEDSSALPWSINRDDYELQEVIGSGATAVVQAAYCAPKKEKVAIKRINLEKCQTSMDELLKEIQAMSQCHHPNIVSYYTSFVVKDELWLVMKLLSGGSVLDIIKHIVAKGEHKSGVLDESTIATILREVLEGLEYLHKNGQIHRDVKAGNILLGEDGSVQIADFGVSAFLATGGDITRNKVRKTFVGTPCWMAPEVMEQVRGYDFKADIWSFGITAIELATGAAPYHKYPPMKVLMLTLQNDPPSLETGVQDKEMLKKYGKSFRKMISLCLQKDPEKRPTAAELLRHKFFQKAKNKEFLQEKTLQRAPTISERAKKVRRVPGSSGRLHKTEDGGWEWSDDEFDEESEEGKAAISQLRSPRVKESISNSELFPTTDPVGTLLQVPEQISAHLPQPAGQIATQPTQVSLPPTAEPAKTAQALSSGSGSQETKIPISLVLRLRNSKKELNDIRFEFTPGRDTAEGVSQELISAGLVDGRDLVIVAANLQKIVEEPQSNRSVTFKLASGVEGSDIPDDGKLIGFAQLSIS

For `COc1cc(OC)c(Cl)c(N2Cc3cnc(Nc4ccc(F)cc4)nc3N(C3CCN(C(=O)/C=C/CN(C)C)CC3)C2=O)c1Cl`, the Activity in assay [1] is 100%; in assay [2] it was 87%; in assay [3], 30%; in assay [4], 100%; in assay [5], 100%; in assay [6], 99%. In addition, the Activity in assay [7] is 100%; with Plasmodium falciparum, 100%; in assay [8], 100%; in [9], 91%; in assay [10], 57%; in assay [11], 82%. For the same compound, the Activity was 100% in [12]; 100% in assay [13]; 93% in [14]; 91% in assay [15]; 7% in assay [16]; 79% in assay [17]. Also, the Activity in assay [18], in [19] and in assay [20] was 100% in each case.
